“Also recorded” adds a separate entry of the source.
Assays:
CD138+CD38- plasma cells = experiment: HTFC drug sensitivity assay, plasma cell subset; type: cell-based, human; conditions: CD138+CD38- plasma cells compared to CD138+CD38+ or other cells, MM samples
Method in brief: (§1)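 Cohort I comprised 16 samples: 3 healthy PB, 3 AML and 10 MM. Samples were tested in 96-well plates against six compounds by no-wash high-throughput flow cytometry (iQue Screener PLUS). Two antibody panels defined up to ten subsets, including CD138+CD38± plasma cells and CD34+CD38± progenitors. Per-population cell counts gave dose–response curves, from which DSS and IC50 were derived. Results were shown as mean±SEM per disease group.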

monocytes (CD14+) = experiment: HTFC drug sensitivity assay, monocytes; type: cell-based, human; conditions: for response of monocytes, in words: mean of 16 samples (3 healthy, 3 AML, 10 MM), Cohort I
Method in brief: (§2)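 Three healthy PB samples were screened ex vivo with 71 compounds at 5 concentrations in 384-well plates. The assay was a no-wash multiplexed flow cytometry run on an iQue Screener PLUS. Six subsets were gated by surface antigen: CD19+, CD56+, CD3+CD4+, CD3+CD8+, CD3+CD56+ and CD14+. Cell counts per subset gave dose–response curves, and DSS was derived from these.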

CD56+/NK cells = experiment: HTFC drug sensitivity assay, NK cells; type: cell-based, human; conditions: for sensitivity compared to other cell types, in words: NK cells, three healthy PB samples, 71-drug screen
Method in brief: as §2

CD19+/B cells = experiment: High throughput no-wash flow cytometry; type: cell-based, human; conditions: for sensitivity compared to other cell types, in words: B cells, three healthy PB samples, 71-drug screen
CD34+CD38- cells (HSC) = experiment: HTFC drug sensitivity assay, hematopoietic stem cells; type: cell-based, human; conditions: CD34+CD38- cells from healthy donors (BM, n=2)
[1] = tested on: CD34+CD38+ cells (CPC/blast); experiment: HTFC drug sensitivity assay, progenitor/blast cells; type: cell-based; conditions: Homo sapiens
T-cell subsets (CD3+) = experiment: HTFC drug sensitivity assay, T-cell subsets; type: cell-based, human
Method in brief: as §1

[2] = tested on: T-cell malignancies (primary samples); experiment: CellTiter-Glo viability assay; type: cell-based, human; conditions: similar to healthy T cells
Method in brief: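 Primary BM aspirates from leukemia patients (Cohort III, n=281 total), with T-PLL samples tested as enriched CD8+ cells, were exposed to the drug panel. The endpoint was CellTiter-Glo luminescent viability. Luminescence was fitted to dose–response curves, from which a drug sensitivity score (DSS) was calculated. Comparison was against bead-enriched healthy BM CD3+ cells.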

In the case of `CC(C)C[C@H](NC(=O)[C@H](Cc1ccccc1)NC(=O)c1cnccn1)B(O)O` [bortezomib], the “ex vivo response, in words” value (CD138+CD38- plasma cells) is reported as “resistant”.
In the case of `Cc1nc(Nc2ncc(C(=O)Nc3c(C)cccc3Cl)s2)cc(N2CCN(CCO)CC2)n1` [dasatinib], the “drug response profile (DSS clustering), in words” value (monocytes (CD14+); monocytes, three healthy PB samples, 71-drug screen) is reported as “selective sensitivity”.
With `C[C@@H]1C[C@H]2[C@@H]3CCC4=CC(=O)C=C[C@]4(C)[C@@]3(F)[C@@H](O)C[C@]2(C)[C@@]1(O)C(=O)CO` [dexamethasone] the “effect on cell count, in words” value (CD56+/NK cells; CD56+ cells, Cohort I samples) was “depleted”, the “sensitivity compared to other cell types, in words” value (CD56+/NK cells) was “higher sensitivity” and the “effect on CD14+ cell count, in words” value (monocytes (CD14+); Cohort I samples) was “dose-dependent increase”. The “response of monocytes, in words” value (monocytes (CD14+)) was “resistant”, the “sensitivity compared to other cell types, in words” value (CD19+/B cells) was “higher sensitivity” and the “effect on cell count, in words” value (CD19+/B cells; CD19+ cells, Cohort I samples) was “depleted”.
`CO[C@@H]1[C@H](N(C)C(=O)c2ccccc2)C[C@H]2O[C@]1(C)n1c3ccccc3c3c4c(c5c6ccccc6n2c5c31)C(=O)NC4` [midostaurin] was tested, and the “sensitivity compared to other cell types, in words” value (CD56+/NK cells) was “higher sensitivity”, the “sensitivity, in words” value (CD34+CD38- cells (HSC)) was “insensitive; also recorded: no effect” and the IC50 [1] was 0.016 µM. The “sensitivity compared to other cell types, in words” value (CD19+/B cells) was “higher sensitivity”.
For `CC1(C)CCC(c2ccc(Cl)cc2)=C(CN2CCN(c3ccc(C(=O)NS(=O)(=O)c4ccc(N[C@H](CCN5CCOCC5)CSc5ccccc5)c(S(=O)(=O)C(F)(F)F)c4)cc3)CC2)C1` [navitoclax], the “response of monocytes, in words” value (monocytes (CD14+)) was “resistant”.
In the case of `COc1ncc(-c2ccc3nccc(-c4ccnnc4)c3c2)cc1NS(=O)(=O)c1ccc(F)cc1F` [omipalisib], the “sensitivity, in words” value (T-cell subsets (CD3+); T-cell subsets, Cohort I samples) is reported as “insensitive”, the “effect on CD3+ cell count, in words” value (T-cell subsets (CD3+); at concentrations of 10 and 100 nM) is reported as “increase” and the “response (DSS), in words” value [2] is reported as “no response”.
With `CC1(C)CCC(CN2CCN(c3ccc(C(=O)NS(=O)(=O)c4ccc(NCC5CCOCC5)c([N+](=O)[O-])c4)c(Oc4cnc5[nH]ccc5c4)c3)CC2)=C(c2ccc(Cl)cc2)C1` [venetoclax] the “sensitivity compared to other cell types, in words” value (CD56+/NK cells) was “higher sensitivity”, the “response of monocytes, in words” value (monocytes (CD14+)) was “resistant” and the “sensitivity compared to other cell types, in words” value (CD19+/B cells) was “higher sensitivity”.

Reference: publication PMC7271564 (Haematologica, 2019)
